Source: PMC5730275 (Chemical communications (Cambridge, England), 2017)
Numbering of substitutions follows the chain as printed.

How the values were obtained:
[1] = target: carbonic anhydrase (CA) II (Homo sapiens, UniProt P00918); assay: Selectivity: zinc-dependent enzyme carbonic anhydrase II; type: biochemical; conditions: 50 μM
Q320S NAPE-PLD = target: T1, Q320S NAPE-PLD (Homo sapiens, UniProt Q6IQ20, Q320S); assay: Inhibition of Q320S NAPE-PLD mutant; type: biochemical
T1 sequence (Q6IQ20 1-393 Q320S): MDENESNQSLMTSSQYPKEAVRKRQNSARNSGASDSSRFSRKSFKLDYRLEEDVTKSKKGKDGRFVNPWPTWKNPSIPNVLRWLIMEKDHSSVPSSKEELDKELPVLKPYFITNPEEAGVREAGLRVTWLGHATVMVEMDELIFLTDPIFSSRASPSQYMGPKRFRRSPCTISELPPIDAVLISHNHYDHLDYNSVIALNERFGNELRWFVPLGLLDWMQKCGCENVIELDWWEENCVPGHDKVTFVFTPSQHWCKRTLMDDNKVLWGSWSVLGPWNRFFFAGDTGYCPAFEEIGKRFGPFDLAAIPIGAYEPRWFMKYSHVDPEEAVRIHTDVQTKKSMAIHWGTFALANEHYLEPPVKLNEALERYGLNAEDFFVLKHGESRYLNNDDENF

Q320A NAPE-PLD mutant = target: T2, Q320A NAPE-PLD mutant (Homo sapiens, UniProt Q6IQ20, Q320A); assay: Inhibition of Q320A NAPE-PLD mutant; type: biochemical
T2 sequence (Q6IQ20 1-393 Q320A): T1 sequence (Q6IQ20 1-393 Q320S) with S320A

[2] = target: T3, NAPE-PLD mutant Q158S/Y159S (Homo sapiens, UniProt Q6IQ20, Q158S/Y159S); assay: Inhibition of double NAPE-PLD mutant Q158S/Y159S; type: biochemical; conditions: mutant unable to bind bile acids
T3 sequence (Q6IQ20 1-393 Q158S/Y159S): T1 sequence (Q6IQ20 1-393 Q320S) with Q158S, Y159S, S320Q

[3] = target: purified human recombinant NAPE-PLD (Homo sapiens, UniProt Q6IQ20); assay: Inhibition of purified human recombinant NAPE-PLD; type: biochemical
How it was run: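 Purified recombinant human NAPE-PLD. Michaelis-Menten kinetics and activity time-course were run with vehicle (1% DMSO) or test compound at 50 or 100 μM. Reversibility was tested by rapid dilution after preincubating the enzyme with vehicle (1% DMSO) or test compound (100 μM).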

[4] = test system: isofunctional, but zinc-independent enzyme activities present in cytosolic and microsomal fractions of mouse brain or small intestine; assay: Isofunctional zinc-independent enzyme activities in mouse tissue fractions; type: biochemical; conditions: 300 μM
[5] = target: T4, human fatty acid amide hydrolase (FAAH)-1 (Homo sapiens, UniProt O00519); assay: Selectivity: FAAH-1 activity; type: biochemical; conditions: 300 μM
T4 sequence (O00519 1-579): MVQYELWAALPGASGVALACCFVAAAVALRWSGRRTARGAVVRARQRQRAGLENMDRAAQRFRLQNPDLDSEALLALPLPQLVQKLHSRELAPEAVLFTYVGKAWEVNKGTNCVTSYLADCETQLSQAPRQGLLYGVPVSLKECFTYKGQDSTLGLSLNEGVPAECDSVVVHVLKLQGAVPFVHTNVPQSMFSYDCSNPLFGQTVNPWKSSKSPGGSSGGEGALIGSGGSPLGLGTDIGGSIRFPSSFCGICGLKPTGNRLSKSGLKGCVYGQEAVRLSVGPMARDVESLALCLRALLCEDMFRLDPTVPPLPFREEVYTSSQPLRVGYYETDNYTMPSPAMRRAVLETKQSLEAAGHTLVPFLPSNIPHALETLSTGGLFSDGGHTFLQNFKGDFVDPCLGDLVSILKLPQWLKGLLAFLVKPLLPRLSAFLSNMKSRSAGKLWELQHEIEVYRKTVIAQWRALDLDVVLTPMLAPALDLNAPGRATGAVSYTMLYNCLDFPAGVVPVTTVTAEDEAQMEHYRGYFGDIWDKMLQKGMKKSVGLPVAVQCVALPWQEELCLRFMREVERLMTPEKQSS

neutral endopeptidase = neutral endopeptidase (Homo sapiens, UniProt P08473); assay: Selectivity: zinc-dependent enzyme neutral endopeptidase; type: biochemical; conditions: 50 μM
Human HEK-293 cells = assay: NAPE and FAE levels in intact HEK-293 cells by LC-MS; type: cell-based; conditions: 50 μM, 4 hours
How it was run: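 Human HEK-293 cells, which express NAPE-PLD constitutively, incubated with test compound at 50 μM for 4 h. Lipid extracts then prepared, and NAPE and fatty acid ethanolamide levels measured by liquid chromatography-mass spectrometry.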

[6] = target: angiotensin-converting enzyme (ACE) (Homo sapiens, UniProt P12821); assay: Selectivity: zinc-dependent enzyme ACE; type: biochemical; conditions: 50 μM
[7] = Solubility in assay buffer; type: physicochemical; conditions: microscopic inspection of assay wells
[8] = target: T5, human N-acylethanolamine acid amidase (NAAA) (Homo sapiens, UniProt Q02083); assay: Selectivity: NAAA activity; type: biochemical; conditions: 300 μM
T5 sequence (Q02083 29-359): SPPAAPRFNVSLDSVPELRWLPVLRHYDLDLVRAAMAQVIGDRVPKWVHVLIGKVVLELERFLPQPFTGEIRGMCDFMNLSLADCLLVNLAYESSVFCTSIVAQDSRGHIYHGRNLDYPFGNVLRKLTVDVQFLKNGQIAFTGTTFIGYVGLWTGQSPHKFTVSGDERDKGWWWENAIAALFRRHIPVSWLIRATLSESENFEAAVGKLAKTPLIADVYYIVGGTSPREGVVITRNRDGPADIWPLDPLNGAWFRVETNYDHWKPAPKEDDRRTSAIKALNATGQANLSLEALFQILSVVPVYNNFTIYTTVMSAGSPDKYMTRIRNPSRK

purified human recombinant NAPE-PLD, sequence (Q6IQ20 whole entry): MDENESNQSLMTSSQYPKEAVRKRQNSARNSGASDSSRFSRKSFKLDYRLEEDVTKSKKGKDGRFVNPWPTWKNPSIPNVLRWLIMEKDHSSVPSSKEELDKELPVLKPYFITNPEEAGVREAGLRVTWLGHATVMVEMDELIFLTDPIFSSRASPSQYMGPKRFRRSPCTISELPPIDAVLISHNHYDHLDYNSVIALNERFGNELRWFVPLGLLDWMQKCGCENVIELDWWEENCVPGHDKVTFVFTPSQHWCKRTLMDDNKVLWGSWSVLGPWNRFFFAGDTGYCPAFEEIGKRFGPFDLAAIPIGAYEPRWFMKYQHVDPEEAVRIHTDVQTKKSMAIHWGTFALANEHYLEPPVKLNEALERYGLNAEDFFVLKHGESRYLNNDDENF
neutral endopeptidase, sequence (P08473 whole entry, species assumed): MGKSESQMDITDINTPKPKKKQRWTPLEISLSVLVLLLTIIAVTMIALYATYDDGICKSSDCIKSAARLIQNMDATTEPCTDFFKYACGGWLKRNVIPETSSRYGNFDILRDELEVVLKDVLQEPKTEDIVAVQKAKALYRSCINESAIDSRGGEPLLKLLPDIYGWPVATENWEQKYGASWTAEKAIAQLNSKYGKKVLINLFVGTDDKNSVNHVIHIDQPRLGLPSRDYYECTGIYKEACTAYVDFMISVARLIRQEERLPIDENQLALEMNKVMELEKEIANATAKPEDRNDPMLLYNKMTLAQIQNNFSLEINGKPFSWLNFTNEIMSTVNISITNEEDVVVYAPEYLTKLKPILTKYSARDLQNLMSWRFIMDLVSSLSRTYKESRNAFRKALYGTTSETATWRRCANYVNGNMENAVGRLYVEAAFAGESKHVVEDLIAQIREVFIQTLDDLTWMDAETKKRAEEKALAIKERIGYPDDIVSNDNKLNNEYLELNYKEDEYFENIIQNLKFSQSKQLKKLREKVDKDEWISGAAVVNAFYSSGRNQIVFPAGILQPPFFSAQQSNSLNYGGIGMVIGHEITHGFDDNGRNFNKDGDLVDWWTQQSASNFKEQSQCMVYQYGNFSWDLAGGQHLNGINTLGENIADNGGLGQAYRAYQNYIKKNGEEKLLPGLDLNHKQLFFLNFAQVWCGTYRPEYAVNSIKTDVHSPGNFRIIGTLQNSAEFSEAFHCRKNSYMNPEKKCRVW
angiotensin-converting enzyme (ACE), sequence (P12821 30-1306, species assumed): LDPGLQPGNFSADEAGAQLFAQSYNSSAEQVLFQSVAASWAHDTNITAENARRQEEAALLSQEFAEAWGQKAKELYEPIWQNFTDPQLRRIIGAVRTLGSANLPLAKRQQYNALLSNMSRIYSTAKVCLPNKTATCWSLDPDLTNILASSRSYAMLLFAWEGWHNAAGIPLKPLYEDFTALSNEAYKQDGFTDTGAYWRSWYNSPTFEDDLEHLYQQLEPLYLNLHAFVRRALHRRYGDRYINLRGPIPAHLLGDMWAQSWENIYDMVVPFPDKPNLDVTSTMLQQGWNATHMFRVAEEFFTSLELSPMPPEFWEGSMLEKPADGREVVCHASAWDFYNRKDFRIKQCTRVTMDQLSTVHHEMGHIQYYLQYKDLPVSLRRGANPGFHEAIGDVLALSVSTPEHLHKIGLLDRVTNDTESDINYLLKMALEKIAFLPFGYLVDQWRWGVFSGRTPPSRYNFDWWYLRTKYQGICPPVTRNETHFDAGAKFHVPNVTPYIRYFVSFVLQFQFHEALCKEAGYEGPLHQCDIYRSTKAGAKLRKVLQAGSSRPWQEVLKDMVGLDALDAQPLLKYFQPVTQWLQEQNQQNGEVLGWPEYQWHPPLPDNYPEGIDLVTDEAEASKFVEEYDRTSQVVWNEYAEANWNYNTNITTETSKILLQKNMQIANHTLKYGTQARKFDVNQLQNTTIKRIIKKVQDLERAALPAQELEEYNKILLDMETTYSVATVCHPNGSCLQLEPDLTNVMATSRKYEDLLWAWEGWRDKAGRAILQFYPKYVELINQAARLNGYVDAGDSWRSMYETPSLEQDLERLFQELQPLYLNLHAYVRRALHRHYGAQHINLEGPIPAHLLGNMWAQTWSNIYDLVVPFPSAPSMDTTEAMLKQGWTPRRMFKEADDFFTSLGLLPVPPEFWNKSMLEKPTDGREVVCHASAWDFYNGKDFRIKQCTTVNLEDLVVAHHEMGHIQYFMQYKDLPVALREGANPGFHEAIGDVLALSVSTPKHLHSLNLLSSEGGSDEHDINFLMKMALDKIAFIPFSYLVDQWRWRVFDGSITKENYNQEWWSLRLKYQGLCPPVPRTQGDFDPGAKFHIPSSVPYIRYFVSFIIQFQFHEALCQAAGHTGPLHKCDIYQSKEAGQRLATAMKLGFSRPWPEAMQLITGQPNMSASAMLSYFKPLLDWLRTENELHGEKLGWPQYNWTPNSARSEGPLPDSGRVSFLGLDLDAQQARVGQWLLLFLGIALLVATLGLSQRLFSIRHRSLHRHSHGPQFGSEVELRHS

| SMILES | Inhibitory effect on carbonic anhydrase (CA) II [1] | IC50 (Q320S NAPE-PLD) [µM] | IC50 (Q320A NAPE-PLD mutant) [µM] | Susceptibility of Q158S/Y159S mutant to inhibition [2] | Time-course of NAPE-PLD inhibition ([3]; 18 at 50 or 100 μM) | Mechanism of NAPE-PLD inhibition (kinetic analyses) ([3]; Michaelis-Menten kinetics, 18 at 50 or 100 μM) | Reversibility upon dilution of enzyme-inhibitor complex (rapid dilution assay) ([3]; preincubated with 100 μM) | Effect on isofunctional zinc-independent enzyme activities [4] | Effect on human FAAH-1 activity [5] | Inhibitory effect on neutral endopeptidase (neutral endopeptidase) | Endogenous oleoylethanolamide (OEA) levels in HEK-293 cells (Human HEK-293 cells) | Endogenous palmitoylethanolamide (PEA) levels in HEK-293 cells (Human HEK-293 cells) | NAPE levels in HEK-293 cells (Human HEK-293 cells) | Inhibitory effect on angiotensin-converting enzyme (ACE) [6] | Solubility in assay / aqueous buffer [7] | Effect on human NAAA activity [8] | Inhibition of purified NAPE-PLD (concentration-response, Figure 3a) ([3]; identical conditions as 18) |
| --- | --- | --- | --- | --- | --- | --- | --- | --- | --- | --- | --- | --- | --- | --- | --- | --- | --- |
| O=c1[nH]c(=O)c2cc(S(=O)(=O)Nc3ccc(-c4ccncc4)cc3)ccc2[nH]1 [Compound 18, 2,4-dioxo-N-[4-(4-pyridyl)phenyl]-1H-quinazoline-6-sulfonamide] | no inhibitory effect | 36.7 ± 1.6 | 89.2 ± 2.3 | as susceptible to inhibition by 18 as wild-type NAPE-PLD | rapid | uncompetitive | readily reversed | did not affect | did not affect | no inhibitory effect | remained unmodified | remained unmodified | substantial accumulation | no inhibitory effect | adequate solubility | did not affect |  |
| O=C(Cc1cccs1)N[C@@H]1C(=O)N2C(C(=O)O)=C(/C=C/c3ccc([N+](=O)[O-])cc3[N+](=O)[O-])CS[C@H]12 [nitrocefin, reference compound] |  |  |  |  |  |  |  |  |  |  |  |  |  |  |  |  | inactive |
